Assay results published in ChEMBL document CHEMBL1155897, “Structure-antitussive activity relationships of naltrindole derivatives. Identification of novel and potent antitussive agents” (J Med Chem, 2008).
Active and inactive are the calls of the source. The rule behind the calls is not given here.

How the values were obtained:
[1] = biological target: Kappa-type opioid receptor (Homo sapiens) (UniProt P41145); assay: Agonist activity at human kappa opioid receptor expressed in HEK293 cells assessed as stimulation of [35S]GTPgammaS binding at 1 uM relative to U69,593; type: functional, cell-based
Summary of the method: (§1)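 Compound was preincubated 20 min at 30 °C, then 60 min with SPA beads. 0.3 nM [35S]GTPγS was added for 30 min.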

Cavia porcellus [2] = species on record: Cavia porcellus; assay: Selectivity for delta opioid receptor over kappa opioid receptor in Hartley guinea pig brain membrane; type: cell membranes
[3] = Binding affinity to guinea pig delta opioid receptor; parameters: species or system Cavia porcellus
Summary of the method: (§2)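 Brains from 4-week male Hartley guinea pigs were split into forebrain (µ, δ) and cerebellum (κ). Membranes were homogenised in 50 mM Tris-HCl pH 7.4 and held 1 h at 4 °C to remove endogenous ligands.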

Mu-type opioid receptor [4] = biological target: T1, Mu-type opioid receptor (Cavia porcellus, UniProt P97266); assay: Binding affinity to guinea pig mu opioid receptor; summary of the method: as §2
[5] = Displacement of [3H]NTI from delta opioid receptor in Hartley guinea pig brain membrane; type: cell membranes, Cavia porcellus; summary of the method: as §2
Rattus norvegicus [6] = assay: Antitussive activity in po dosed Sprague-Dawley rat assessed as reduction in number of capsaicin-induced coughs; type: functional
Mu-type opioid receptor [7] = biological target: T1, Mu-type opioid receptor; assay: Displacement of [3H]DAMGO from mu opioid receptor in Hartley guinea pig brain membrane; type: cell membranes; summary of the method: as §2
Cavia porcellus [8] = species on record: Cavia porcellus; assay: Selectivity for delta opioid receptor over mu opioid receptor in Hartley guinea pig brain membrane; type: cell membranes
[9] = biological target: Mu-type opioid receptor (Homo sapiens) (UniProt P35372); assay: Agonist activity at human mu opioid receptor expressed in CHO cells assessed as stimulation of [35S]GTPgammaS binding at 1 uM relative to DAMGO; type: functional, cell-based; summary of the method: as §1
[10] = biological target: Delta-type opioid receptor (Homo sapiens) (UniProt P41143); assay: Agonist activity at human delta opioid receptor expressed in CHO cells assessed as stimulation of [35S]GTPgammaS binding at 1 uM relative to DPDPE; type: functional, cell-based; summary of the method: as §1
[11] = biological target: T2, Kappa-type opioid receptor (Cavia porcellus, UniProt P41144); assay: Displacement of […] from kappa opioid receptor in Hartley guinea pig brain membrane; type: cell membranes
[12] = biological target: T3, Delta-type opioid receptor (Mus musculus, UniProt P32300); assay: Antagonist activity at delta opioid receptor in electrically-induced ddY mouse vas deferens assessed as effect on DPDPE-induced inhibition of electrically-stimulated contraction at 10 uM; type: functional, tissue-based; conditions: read-out: pA2 (converted)
Summary of the method: (§3)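 Vas deferens from male ddy mice was mounted in a Magnus tube at 37 °C in Krebs-Henseleit gassed with 95% O2/5% CO2 and electrically stimulated. Antagonist was added 20 min before cumulative agonist: DPDPE (δ), U-50,488H (κ) or morphine (µ). Dose ratio is the agonist IC50 with versus without antagonist, as mean of N=4. pA2 = −log([B]/(dose ratio − 1)).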

[13] = biological target: T4, Kappa-type opioid receptor (Mus musculus, UniProt P33534); assay: Antagonist activity at kappa opioid receptor in electrically-induced ddY mouse vas deferens assessed as effect on U50,488H-induced inhibition of electrically-stimulated contraction at 10 uM; type: functional, tissue-based; conditions: read-out: pA2 (converted); summary of the method: as §3
Rattus norvegicus [14] = assay: Antitussive activity in ip dosed Sprague-Dawley rat assessed as reduction in number of capsaicin-induced coughs; type: functional
[15] = biological target: T4, Kappa-type opioid receptor; assay: Antagonist activity at kappa opioid receptor in electrically-induced ddY mouse vas deferens assessed as effect on U50,488H-induced inhibition of electrically-stimulated contraction at 100 uM; type: functional, tissue-based; conditions: read-out: pA2 (converted); summary of the method: as §3
[16] = biological target: T2, Kappa-type opioid receptor; assay: Binding affinity to guinea pig kappa opioid receptor; summary of the method: as §2
[17] = biological target: T4, Kappa-type opioid receptor; assay: Antagonist activity at kappa opioid receptor in electrically-induced ddY mouse vas deferens assessed as effect on U50,488H-induced inhibition of electrically-stimulated contraction at 30 uM; type: functional, tissue-based; conditions: read-out: pA2 (converted); summary of the method: as §3
Mu-type opioid receptor [18] = biological target: T5, Mu-type opioid receptor (Mus musculus, UniProt P42866); assay: Antagonist activity at mu opioid receptor in electrically-induced ddY mouse vas deferens assessed as effect on morphine-induced inhibition of electrically-stimulated contraction at 30 uM; type: functional, tissue-based; conditions: read-out: pA2 (converted); summary of the method: as §3
[19] = biological target: T3, Delta-type opioid receptor; assay: Antagonist activity at delta opioid receptor in electrically-induced ddY mouse vas deferens assessed as effect on DPDPE-induced inhibition of electrically-stimulated contraction at 30 uM; type: functional, tissue-based; conditions: read-out: pA2 (converted); summary of the method: as §3
Mu-type opioid receptor [20] = biological target: T5, Mu-type opioid receptor; assay: Antagonist activity at mu opioid receptor in electrically-induced ddY mouse vas deferens assessed as effect on […]-induced inhibition of electrically-stimulated contraction at 10 uM; type: functional, tissue-based; conditions: read-out: pA2 (converted)
Rattus norvegicus [21] = assay: Effect on Sprague-Dawley rat capsaicin-induced cough nodel assessed as increase in number of coughs at 10 mg/kg, sc; type: functional, organism-based; parameters: dose 10 mg/kg
[22] = biological target: T3, Delta-type opioid receptor; assay: Antagonist activity at delta opioid receptor in electrically-induced ddY mouse vas deferens assessed as effect on DPDPE-induced inhibition of electrically-stimulated contraction at 100 uM; type: functional, tissue-based; conditions: read-out: pA2 (converted); summary of the method: as §3

Chain of Delta-type opioid receptor (Homo sapiens) (P41143 whole entry): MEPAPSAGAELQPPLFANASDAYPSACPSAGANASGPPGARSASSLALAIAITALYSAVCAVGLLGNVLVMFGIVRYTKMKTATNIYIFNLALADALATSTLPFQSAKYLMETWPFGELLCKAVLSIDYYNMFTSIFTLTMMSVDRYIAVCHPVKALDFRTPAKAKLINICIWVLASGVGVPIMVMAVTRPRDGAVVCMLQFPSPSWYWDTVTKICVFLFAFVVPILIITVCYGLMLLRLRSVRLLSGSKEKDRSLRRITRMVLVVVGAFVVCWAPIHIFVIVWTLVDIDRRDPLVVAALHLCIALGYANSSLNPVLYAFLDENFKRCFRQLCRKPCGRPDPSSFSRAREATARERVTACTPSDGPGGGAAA
Chain of Kappa-type opioid receptor (Homo sapiens) (P41145 whole entry): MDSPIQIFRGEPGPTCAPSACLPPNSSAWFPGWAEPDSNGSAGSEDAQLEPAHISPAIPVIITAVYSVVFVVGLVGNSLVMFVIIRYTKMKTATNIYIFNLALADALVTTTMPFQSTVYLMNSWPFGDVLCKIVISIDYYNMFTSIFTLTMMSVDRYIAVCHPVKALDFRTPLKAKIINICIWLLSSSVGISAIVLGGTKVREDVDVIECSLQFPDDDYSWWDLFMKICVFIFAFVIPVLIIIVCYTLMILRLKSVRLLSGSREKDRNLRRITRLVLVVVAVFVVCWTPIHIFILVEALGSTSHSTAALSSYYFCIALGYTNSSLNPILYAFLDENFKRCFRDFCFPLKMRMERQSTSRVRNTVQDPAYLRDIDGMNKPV
Chain of Mu-type opioid receptor (Homo sapiens) (P35372 whole entry): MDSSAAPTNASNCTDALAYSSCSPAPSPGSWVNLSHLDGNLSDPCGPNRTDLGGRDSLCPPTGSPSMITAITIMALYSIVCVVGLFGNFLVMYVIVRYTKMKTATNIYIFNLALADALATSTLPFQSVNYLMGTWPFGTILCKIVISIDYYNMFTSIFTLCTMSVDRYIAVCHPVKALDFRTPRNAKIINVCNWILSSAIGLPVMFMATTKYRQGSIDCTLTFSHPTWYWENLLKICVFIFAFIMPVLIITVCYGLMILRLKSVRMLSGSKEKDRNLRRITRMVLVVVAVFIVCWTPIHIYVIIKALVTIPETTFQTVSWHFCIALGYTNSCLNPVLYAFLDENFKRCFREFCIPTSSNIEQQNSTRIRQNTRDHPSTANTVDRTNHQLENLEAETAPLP
T2 sequence (P41144 whole entry): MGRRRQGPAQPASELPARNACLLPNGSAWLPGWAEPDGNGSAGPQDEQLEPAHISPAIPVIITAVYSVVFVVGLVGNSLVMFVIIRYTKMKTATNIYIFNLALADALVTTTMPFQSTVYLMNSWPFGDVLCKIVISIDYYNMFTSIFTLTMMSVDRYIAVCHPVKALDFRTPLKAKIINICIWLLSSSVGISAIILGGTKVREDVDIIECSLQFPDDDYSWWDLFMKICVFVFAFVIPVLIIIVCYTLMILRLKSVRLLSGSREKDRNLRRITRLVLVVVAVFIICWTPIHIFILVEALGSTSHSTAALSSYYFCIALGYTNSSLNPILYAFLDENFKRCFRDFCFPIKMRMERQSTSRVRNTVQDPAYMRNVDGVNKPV
T3 sequence (P32300 whole entry): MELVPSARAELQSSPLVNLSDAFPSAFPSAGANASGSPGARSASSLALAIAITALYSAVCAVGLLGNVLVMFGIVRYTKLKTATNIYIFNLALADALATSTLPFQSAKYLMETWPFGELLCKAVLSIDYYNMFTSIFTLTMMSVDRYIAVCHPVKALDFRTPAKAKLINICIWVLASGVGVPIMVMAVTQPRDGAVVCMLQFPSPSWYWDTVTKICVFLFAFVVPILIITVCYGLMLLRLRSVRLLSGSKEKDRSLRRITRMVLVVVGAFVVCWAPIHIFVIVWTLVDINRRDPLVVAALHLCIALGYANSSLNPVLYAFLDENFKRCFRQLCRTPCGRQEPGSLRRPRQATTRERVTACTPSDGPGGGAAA
T1 sequence (P97266 whole entry): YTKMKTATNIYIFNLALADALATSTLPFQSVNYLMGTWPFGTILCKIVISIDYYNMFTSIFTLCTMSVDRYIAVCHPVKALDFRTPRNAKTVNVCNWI
T5 sequence (P42866 whole entry): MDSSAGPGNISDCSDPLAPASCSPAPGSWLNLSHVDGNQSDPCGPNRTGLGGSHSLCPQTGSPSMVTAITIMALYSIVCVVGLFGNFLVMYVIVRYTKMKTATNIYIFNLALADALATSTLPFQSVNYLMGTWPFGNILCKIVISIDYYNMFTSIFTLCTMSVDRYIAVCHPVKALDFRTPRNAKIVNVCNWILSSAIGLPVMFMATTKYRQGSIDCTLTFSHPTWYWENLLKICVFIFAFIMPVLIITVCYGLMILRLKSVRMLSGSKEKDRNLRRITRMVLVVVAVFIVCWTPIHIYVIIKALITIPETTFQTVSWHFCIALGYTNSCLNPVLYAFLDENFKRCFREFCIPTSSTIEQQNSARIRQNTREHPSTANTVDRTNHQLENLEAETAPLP
T4 sequence (P33534 whole entry): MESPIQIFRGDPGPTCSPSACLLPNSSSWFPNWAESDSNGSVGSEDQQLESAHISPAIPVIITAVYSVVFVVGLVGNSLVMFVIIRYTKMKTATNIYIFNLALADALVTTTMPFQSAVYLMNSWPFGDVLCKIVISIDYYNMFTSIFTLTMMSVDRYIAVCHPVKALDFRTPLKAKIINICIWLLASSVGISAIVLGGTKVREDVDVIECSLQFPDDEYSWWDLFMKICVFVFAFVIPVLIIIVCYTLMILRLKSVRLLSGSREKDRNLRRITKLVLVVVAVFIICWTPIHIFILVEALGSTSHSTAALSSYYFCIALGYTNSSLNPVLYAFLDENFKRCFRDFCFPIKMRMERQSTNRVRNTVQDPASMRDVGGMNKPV

| SMILES | Activity [1] [%] | Selectivity ratio (Cavia porcellus [2]) | Ki [5] [µM] | Ki (Mu-type opioid receptor [7]) [µM] | Selectivity ratio (Cavia porcellus [8]) | Activity [9] [%] | Activity [10] [%] | Ki [11] [µM] | ED50 (Rattus norvegicus [14]) [mg/kg] | also measured |
| --- | --- | --- | --- | --- | --- | --- | --- | --- | --- | --- |
| Oc1ccc2c3c1O[C@H]1c4[nH]c5ccccc5c4C[C@@]4(O)[C@@H](C2)N(CC2CC2)CC[C@]314 [NALTRINDOLE] | 12 | 55 | 0.000135 | 0.0127 | 94 | 5 | -3 | 0.00744 |  | Ki [3]: 0.000217 µM; Ki (Mu-type opioid receptor [4]): 0.027 µM; ED50 (Rattus norvegicus [6]): 1.83 mg/kg |
| COc1ccc2c3c1O[C@H]1c4c(c5cccc6c5n4CCCC6)C[C@@]4(O)[C@@H](C2)N(CC2CC2)CC[C@]314 | 11 | 12 | 0.274 | > 3.67 | > 13 | -1 | 45 | 3.34 |  | Kb [12]: 0.295 µM; Kb [13]: 0.017 µM |
| COc1ccc2c3c1O[C@H]1c4c(c5cccc(C)c5n4C)C[C@@]4(O)[C@@H](C2)N(CC2CC2)CC[C@]314 |  |  |  |  |  |  |  |  | 0.00635 |  |
| COc1ccc2c3c1O[C@H]1c4c(c5cccc6c5n4CCC6)C[C@@]4(O)[C@@H](C2)N(CC2CC2)CC[C@]314.CS(=O)(=O)O | 8 | 42 | 0.079 | > 3.67 | > 46 | -1 | 47 | 3.29 |  | Kb [15]: 0.0676 µM; ED50 (Rattus norvegicus [6]): 0.0064 mg/kg |
| COc1ccc2c3c1O[C@H]1c4[nH]c5ccccc5c4C[C@@]4(O)[C@@H](C2)N(CC2CC2)CC[C@]314 |  |  |  |  |  |  |  |  |  | Ki [16]: 3.91 µM; Ki [3]: 0.00657 µM; Ki (Mu-type opioid receptor [4]): 2.51 µM |
| Oc1ccc2c3c1O[C@H]1c4c(c5cccc6c5n4CC6)C[C@@]4(O)[C@@H](C2)N(CC2CC2)CC[C@]314 | 3 | 27 | 0.000295 | 0.0232 | 79 | 0 | 26 | 0.00799 |  | Kb [17]: 0.00794 µM; Kb (Mu-type opioid receptor [18]): 0.0158 µM |
| Oc1ccc2c3c1O[C@H]1c4c(c5cccc6c5n4CCC6)C[C@@]4(O)[C@@H](C2)N(CC2CC2)CC[C@]314 | 26 | 22 | 0.000673 | 0.0606 | 90 | 1 | -2 | 0.0151 |  | Kb [19]: 0.000794 µM; Kb [17]: 0.0275 µM; Kb (Mu-type opioid receptor [18]): 0.0126 µM |
| Cn1c2c(c3ccccc31)C[C@@]1(O)[C@H]3Cc4ccc(O)c5c4[C@@]1(CCN3CC1CC1)[C@H]2O5 |  |  |  |  |  |  |  |  | 0.204 |  |
| Oc1ccc2c3c1O[C@H]1c4c(c5cccc6c5n4CCCC6)C[C@@]4(O)[C@@H](C2)N(CC2CC2)CC[C@]314 | 32 | 18 | 0.00226 | 0.113 | 50 | -1 | 20 | 0.04 | 0.0123 | Kb [13]: 0.0513 µM; Kb (Mu-type opioid receptor [20]): 0.0182 µM |
| CCn1c2c(c3cccc(C)c31)C[C@@]1(O)[C@H]3Cc4ccc(OC)c5c4[C@@]1(CCN3CC1CC1)[C@H]2O5 | 21 | 21 | 0.218 | > 3.67 | > 17 | 1 | 47 | 4.65 | 0.00179 |  |
| CN1CC[C@]2(c3cccc(O)c3)Cc3nc4ccccc4cc3C[C@H]2C1 (relative stereo) |  |  |  |  |  |  |  |  |  | Activity (Rattus norvegicus [21]): Active |
| CCCn1c2c(c3ccccc31)C[C@@]1(O)[C@H]3Cc4ccc(OC)c5c4[C@@]1(CCN3CC1CC1)[C@H]2O5 |  |  |  |  |  |  |  |  | 0.0148 |  |
| Oc1ccc2c3c1O[C@H]1c4[nH]c5c6c(ccc5c4C[C@@]4(O)[C@@H](C2)N(CC2CC2)CC[C@]314)CCCC6 | 33 | 8.2 | 0.00632 | 0.2 | 32 | -1 | 19 | 0.052 |  | Kb [15]: 1.66 µM; Kb [22]: 0.0234 µM |
